Measured values as given in ChEMBL document CHEMBL3259714, “Pyrazolo[4,3-e][1,2,4]triazine sulfonamides as carbonic anhydrase inhibitors with antitumor activity” (Bioorg Med Chem, 2014).
pIC50, pKi: −log10 of the molar value.

Key:
MDA-MB-231 [1] = test: Cytostatic activity against human MDA-MB-231 cells assessed as inhibition of DNA synthesis after 24 hrs by [3H]thymidine incorporation assay; format: functional, cell-based
How it was run: (§1)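 Cells kept in DMEM with 10% FBS and penicillin/streptomycin at 37 °C. Seeded in 6-well plates and grown to about 80% confluency, in DMEM without phenol red with 10% CPSR1. Exposed to a range of concentrations plus 0.5 μCi [³H]-thymidine for 24 h at 37 °C. Cells trypsinized and washed with cold PBS until wash dpm matched the reagent control. Uptake counted by liquid scintillation as dpm/well. IC50 is mean ± S.D. of four independent experiments.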

MDA-MB-231 [2] = test: Inhibition of collagen synthesis in human MDA-MB-231 cells assessed as 5-[3H]-proline incorporation into proteins susceptible to action of bacterial collagenase after 24 hrs; format: functional, cell-based
How it was run: (§2)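 Cells labelled 24 h in growth medium with 5-[³H]proline (5 μCi/mL, 28 Ci/mmol) at a range of compound concentrations. Collagen share of incorporated label found by digesting proteins with purified Clostridium histolyticum collagenase (Peterkofsky method). Cell and medium fractions combined. IC50 is the mean ± S.D. of three independent experiments run in duplicate.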

Carbonic anhydrase 12 = Carbonic anhydrase 12 (Homo sapiens, UniProt O43570); test: Inhibition of human carbonic anhydrase 12-mediated CO2 hydration preincubated for 15 mins by stopped-flow assay
MCF7 [3] = test: Inhibition of collagen synthesis in human MCF7 cells assessed as 5-[3H]-proline incorporation into proteins susceptible to action of bacterial collagenase after 24 hrs; format: functional, cell-based; how it was run: as §2
Carbonic anhydrase 1 = Carbonic anhydrase 1 (Homo sapiens, UniProt P00915); test: Inhibition of human carbonic anhydrase 1-mediated CO2 hydration preincubated for 15 mins by stopped-flow assay
Carbonic anhydrase 9 = Carbonic anhydrase 9 (Homo sapiens, UniProt Q16790); test: Inhibition of human carbonic anhydrase 9-mediated CO2 hydration preincubated for 15 mins by stopped-flow assay
Carbonic anhydrase 2 = Carbonic anhydrase 2 (Homo sapiens, UniProt P00918); test: Inhibition of human carbonic anhydrase 2-mediated CO2 hydration preincubated for 15 mins by stopped-flow assay
MCF7 [4] = test: Cytostatic activity against human MCF7 cells assessed as inhibition of DNA synthesis after 24 hrs by [3H]thymidine incorporation assay; format: functional, cell-based; how it was run: as §1
MDA-MB-231 [5] = test: Cytotoxicity against human MDA-MB-231 cells assessed as growth inhibition after 24 hrs by MTT assay; format: functional, cell-based; settings: for pIC50: MDA-MB-231, 24 h
How it was run: (§3)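 Confluent cells in 6-well plates treated 24 h with a range of concentrations, then washed with PBS. MTT (0.5 mg/ml in PBS) added for 4 h at 37 °C, 5% CO₂. Dye dissolved in 0.1 mol/l HCl in isopropanol and read at 570 nm. Viability given as % of untreated control, run in triplicate. IC50 taken from dose-response curves as 50% viable cells versus control.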

MCF7 [6] = test: Cytotoxicity against human MCF7 cells assessed as growth inhibition after 24 hrs by MTT assay; format: functional, cell-based; settings: for pIC50: MCF7, 24 h; how it was run: as §3

Carbonic anhydrase 1, sequence (P00915 whole entry): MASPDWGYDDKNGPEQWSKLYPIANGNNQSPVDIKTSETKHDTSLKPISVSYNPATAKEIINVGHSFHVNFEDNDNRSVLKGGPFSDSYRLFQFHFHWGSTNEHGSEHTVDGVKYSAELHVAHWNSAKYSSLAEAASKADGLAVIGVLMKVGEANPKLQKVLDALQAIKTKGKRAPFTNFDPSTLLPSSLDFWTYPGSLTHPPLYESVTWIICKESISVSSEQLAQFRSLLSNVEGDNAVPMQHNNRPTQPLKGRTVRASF
Carbonic anhydrase 12, sequence (O43570 whole entry): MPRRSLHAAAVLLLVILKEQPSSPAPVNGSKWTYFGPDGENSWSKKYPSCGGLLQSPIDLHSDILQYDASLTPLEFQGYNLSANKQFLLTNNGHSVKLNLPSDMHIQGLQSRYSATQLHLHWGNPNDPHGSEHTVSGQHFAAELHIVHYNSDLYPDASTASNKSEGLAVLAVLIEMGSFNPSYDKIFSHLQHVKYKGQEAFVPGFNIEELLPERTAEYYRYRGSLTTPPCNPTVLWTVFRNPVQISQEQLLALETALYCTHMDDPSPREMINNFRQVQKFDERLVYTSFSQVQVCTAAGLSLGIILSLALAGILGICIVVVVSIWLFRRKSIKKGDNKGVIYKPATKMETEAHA

SMILES | inhibition (MDA-MB-231 [1]) | pIC50 (MDA-MB-231 [2]) | pKi (Carbonic anhydrase 12) | pIC50 (MCF7 [3]) | pKi (Carbonic anhydrase 1) | pKi (Carbonic anhydrase 9) | pKi (Carbonic anhydrase 2) | inhibition (MCF7 [4]) | pIC50 (MDA-MB-231 [1]) | growth inhibition (GI) (MDA-MB-231 [5]) | pIC50 (MDA-MB-231 [5]) | growth inhibition (GI) (MCF7 [6]) | pIC50 (MCF7 [6]) | pIC50 (MCF7 [4])
Cc1nn(C)c2nnc(Nc3ccc(S(=O)(=O)N4CCCNCC4)cc3)nc12 | Dose-dependent effect | 3.87 | 8.23 | 3.88 | < 4.30 | < 4.30 | 6.04 | Dose-dependent effect |  |  |  |  |  | 
Cc1nn(C)c2nnc(Nc3ccc(S(=O)(=O)N4CCN(C)CC4)cc3)nc12 | Dose-dependent effect | 4.24 | 8.28 | 4.33 | < 4.30 | < 4.30 | 6.18 | Dose-dependent effect |  |  |  |  |  | 
Cc1nn(C)c2nnc(Nc3ccccc3)nc12 |  |  | 8.05 |  | < 4.30 | 7.09 | 6.08 |  |  |  |  |  |  | 
Cc1nn(C)c2nnc(Nc3ccc(S(=O)(=O)N4CCCC4)cc3)nc12 | Dose-dependent effect | < 3.70 | 8.09 | < 3.70 | < 4.30 | 6.19 | 8.20 | Dose-dependent effect |  |  |  |  |  | 
Cc1nn(C)c2nnc(Nc3ccc(S(=O)(=O)NCCO)cc3)nc12 | Dose-dependent effect | < 3.70 | 8.12 | < 3.70 | < 4.30 | 7.58 | 6.11 | Dose-dependent effect |  |  |  |  |  | 
CCOc1ccc(S(=O)(=O)NCCN2CCOCC2)cc1-c1nnc2c(n1)c(C)nn2C | Dose-dependent effect |  |  |  |  |  |  | Dose-dependent effect | 3.81 | Dose-dependent effect | 3.87 | Dose-dependent effect | 3.88 | 3.84
CCOc1ccc(S(=O)(=O)N2CCCC2)cc1-c1nnc2c(n1)c(C)nn2C | Dose-dependent effect |  |  |  |  |  |  | Dose-dependent effect | 3.80 | Dose-dependent effect | 3.92 | Dose-dependent effect | 3.95 | 3.89
Cc1nn(C)c2nnc(Nc3ccc(S(=O)(=O)N4CCOCC4)cc3)nc12 | Dose-dependent effect | < 3.70 |  | < 3.70 |  |  |  | Dose-dependent effect |  |  |  |  |  | 
CCOc1ccc(S(=O)(=O)NCCO)cc1-c1nnc2c(n1)c(C)nn2C | Dose-dependent effect |  |  |  |  |  |  | Dose-dependent effect | < 3.70 | Dose-dependent effect | < 3.70 | Dose-dependent effect | < 3.70 | < 3.70
Cc1nn(C)c2nnc(Nc3ccc(S(=O)(=O)N4CCNCC4)cc3)nc12 | Dose-dependent effect | 3.74 | 8.24 | 3.76 | < 4.30 | < 4.30 | 6.15 | Dose-dependent effect |  |  |  |  |  | 
Cc1nn(C)c2nnc(S(C)(=O)=O)nc12 |  |  | 8.18 |  | < 4.30 | 7.05 | 6.11 |  |  |  |  |  |  | 
CCOc1ccc(S(=O)(=O)N2CCNCC2)cc1-c1nnc2c(n1)c(C)nn2C | Dose-dependent effect |  |  |  |  |  |  | Dose-dependent effect | 3.79 | Dose-dependent effect | 3.74 | Dose-dependent effect | 3.76 | 3.82
Cc1nn(C)c2nnc(Nc3ccc(S(=O)(=O)N4CCCCC4)cc3)nc12 | Dose-dependent effect | 3.84 | 8.21 | 3.79 | < 4.30 | < 4.30 | 6.31 | Dose-dependent effect |  |  |  |  |  | 
CCOc1ccc(S(=O)(=O)N2CCN(C)CC2)cc1-c1nnc2c(n1)c(C)nn2C | Dose-dependent effect |  |  |  |  |  |  | Dose-dependent effect | 3.82 | Dose-dependent effect | 3.94 | Dose-dependent effect | 3.96 | 3.85
O=C(O)CCCc1ccc(N(CCCl)CCCl)cc1 [CHLORAMBUCIL] | Dose-dependent effect | 4.14 |  | 4.28 |  |  |  | Dose-dependent effect |  | Dose-dependent effect |  | Dose-dependent effect |  | 
CCOc1ccc(S(=O)(=O)N2CCCNCC2)cc1-c1nnc2c(n1)c(C)nn2C | Dose-dependent effect |  |  |  |  |  |  | Dose-dependent effect | 3.94 | Dose-dependent effect | 3.89 | Dose-dependent effect | 3.91 | 3.89
Cc1nn(C)c2nnc(Nc3ccc(S(=O)(=O)NCCN)cc3)nc12 | Dose-dependent effect | 4.02 | 8.15 | 3.95 | < 4.30 | 7.63 | 7.21 | Dose-dependent effect |  |  |  |  |  | 
Cc1nn(C)c2nnc(Nc3ccc(S(=O)(=O)NCCN4CCOCC4)cc3)nc12 | Dose-dependent effect | 3.86 | 8.21 | 3.85 | < 4.30 | 6.08 | 6.14 | Dose-dependent effect |  |  |  |  |  | 
CCOc1ccc(S(=O)(=O)N2CCCCC2)cc1-c1nnc2c(n1)c(C)nn2C | Dose-dependent effect |  |  |  |  |  |  | Dose-dependent effect | 3.90 | Dose-dependent effect | 4.01 | Dose-dependent effect | 3.98 | 3.95
Cc1nn(C)c2nnc(Nc3ccc(S(N)(=O)=O)cc3)nc12 |  |  | 8.10 |  | 6.57 | 7.36 | 8.10 |  |  |  |  |  |  | 
CCOc1ccc(S(=O)(=O)N2CCOCC2)cc1-c1nnc2c(n1)c(C)nn2C | Dose-dependent effect |  |  |  |  |  |  | Dose-dependent effect | 3.80 | Dose-dependent effect | 3.72 | Dose-dependent effect | 3.74 | 3.83
CCOc1ccc(S(=O)(=O)NCCN)cc1-c1nnc2c(n1)c(C)nn2C | Dose-dependent effect |  |  |  |  |  |  | Dose-dependent effect | 3.70 | Dose-dependent effect | < 3.70 | Dose-dependent effect | 3.72 | < 3.70
